The GI50 is the concentration that inhibits growth by half. One may read the EC50 as the concentration that produces a half-maximal response.

From ChEMBL document CHEMBL1157168, “Potent anti-prostate cancer agents derived from a novel androgen receptor down-regulating agent” (Bioorg Med Chem, 2008) come the findings set out here.

Assay [1] has as its system LNCaP. Nature of the assay: Cytotoxicity against human LNCaP cells after 5 days by MTT assay. It counts as functional. As to conditions: 120 h. A digest of the protocol:
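LNCaP cells (RPMI 1640, 10% FBS, 1% penicillin/streptomycin, 37 °C, 5% CO2) seeded at 2 × 10^4 cells/well, left to adhere 24 h, then exposed to compounds in DMSO for five days, with compound and medium renewed on day 3. MTT (0.5 mg/mL) added for 2 h, formazan dissolved in DMSO, absorbance read at 560 nm. Triplicate wells, three independent experiments. GI50 from nonlinear regression.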
(In general: Formazan colour is commonly taken as a measure of viable cells.)

The test system of assay [2] is PC-3. Nature of the assay: Cytotoxicity against human PC3 cells after 5 days by MTT assay. In kind it is functional. As to conditions: PC-3, 120 h. A digest of the protocol:
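Growth inhibition by MTT assay with absorbance read at 560 nm. Values are means of three independent experiments.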

In assay [3] the test system is LNCaP. In words: Down regulation of androgen receptor expression in human LNCaP cells by Western blot analysis. It counts as functional, cell-based. A digest of the protocol:
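LNCaP cells cultured in T25 flasks and treated with compounds. Lysates made in 0.1 M Tris, 0.5% Triton X-100 and protease inhibitor, protein measured by Bradford assay, then run on 10% SDS-PAGE. AR detected with monoclonal AR441 (1:500) and HRP anti-mouse secondary (1:2000) by ECL. Signal normalized to β-actin.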

Assay [4] concerns the target T1, Androgen receptor (Homo sapiens) (UniProt P10275).
T1 sequence (whole entry): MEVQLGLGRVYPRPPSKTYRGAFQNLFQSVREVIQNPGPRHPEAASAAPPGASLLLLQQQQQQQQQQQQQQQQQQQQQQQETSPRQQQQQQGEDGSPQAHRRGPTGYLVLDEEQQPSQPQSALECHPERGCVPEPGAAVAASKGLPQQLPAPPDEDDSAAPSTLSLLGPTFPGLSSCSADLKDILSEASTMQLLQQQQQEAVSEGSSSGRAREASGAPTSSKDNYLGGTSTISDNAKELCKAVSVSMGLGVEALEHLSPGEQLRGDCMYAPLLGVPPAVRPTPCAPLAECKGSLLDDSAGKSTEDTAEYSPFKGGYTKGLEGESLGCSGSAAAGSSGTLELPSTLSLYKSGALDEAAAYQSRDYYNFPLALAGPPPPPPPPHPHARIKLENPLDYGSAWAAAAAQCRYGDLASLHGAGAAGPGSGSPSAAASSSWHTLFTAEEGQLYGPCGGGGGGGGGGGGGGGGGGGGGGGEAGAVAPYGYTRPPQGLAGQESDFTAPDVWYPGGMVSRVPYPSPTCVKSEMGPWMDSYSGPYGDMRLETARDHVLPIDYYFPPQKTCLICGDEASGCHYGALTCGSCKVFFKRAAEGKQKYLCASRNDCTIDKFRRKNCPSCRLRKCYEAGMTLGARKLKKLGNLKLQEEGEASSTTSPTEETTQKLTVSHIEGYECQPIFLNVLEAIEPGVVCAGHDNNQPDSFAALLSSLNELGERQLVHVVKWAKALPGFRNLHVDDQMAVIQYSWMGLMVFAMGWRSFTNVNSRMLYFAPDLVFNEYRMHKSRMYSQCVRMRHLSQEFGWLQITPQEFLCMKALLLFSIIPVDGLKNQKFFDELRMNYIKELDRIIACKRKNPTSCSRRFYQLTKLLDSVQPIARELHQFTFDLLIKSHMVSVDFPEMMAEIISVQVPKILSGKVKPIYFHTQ
In words: Displacement of [3H]R1881 from mutated androgen receptor expressed in human LNCaP cells. In kind it is cell-based. A general note: Displacement assays read how much labelled ligand stays bound in the presence of the test substance.

The target in assay [5] is T1, Androgen receptor (Homo sapiens). Nature of the assay: Displacement of [3H]R1881 from wild type androgen receptor expressed in human PC3 cells. As to conditions: PC-3. It counts as cell-based.
Assay [6] has the same target. In words: Displacement of [3H]R1881 from wild type androgen receptor expressed in human PC3 cells at 10 uM. In kind it is cell-based. As to conditions: PC-3.
Assay [7] has the same target. In words: Displacement of [3H]R1881 from wild type androgen receptor expressed in human PC3 cells at 20 uM. It counts as cell-based. As to conditions: PC-3.
For assay [8] the target is unchanged. Nature of the assay: Activity at androgen receptor expressed in human LNCaP cells assessed as decrease in dihydrotestosterone-stimulated transcriptional activity at 10 uM after 18 hrs by luciferase reporter gene assay. In kind it is cell-based. The arrangement: scale not given: the % may be the effect or the level left. A digest of the protocol: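 LNCaP cells transiently transfected with the probasin-driven ARR2-Luc reporter, held in steroid-free medium, then given vehicle or compound with or without 5 nM DHT for 18 h before luciferase read-out. Mean of three independent experiments.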
Background: Reporter assays use an easily measured gene product as a stand-in for the process of interest.

`Cc1ccc(S(=O)(=O)Nc2ccccc2)cc1`: the GI50 in assay [1] was determined as 24 µM; in assay [2] it was 38.9 µM.

In assay [1], `Cc1ccc(NS(=O)(=O)c2ccccc2)c(C(=O)O)c1` registered a GI50 of 0.0182 µM.

With `Cc1ccc(NS(=O)(=O)c2ccc(C)cc2)cc1`, the values for the GI50 in assay [1] and in assay [2] were 0.00145 µM and 30.2 µM, respectively. This compound had an EC50 in assay [3] of 150 µM. In addition, the Activity result in assay [4] is “Dose-dependent effect”; in assay [5], “Dose-dependent effect”; in assay [6], 65%; in assay [7] it was 80%; in assay [8], 80%.

Take `Cc1ccc(C#N)c(NS(=O)(=O)c2ccc(F)cc2)c1`: the GI50 in assay [1] is 30.2 µM; in assay [2], > 100 µM.

Turning to `Cc1ccc(N(C)S(=O)(=O)c2ccc(C)cc2)cc1`, the values for the concentration for 50% growth inhibition (GI50) in assay [1] and in assay [2] were 89.2 µM and 44.7 µM, respectively.

`Cc1ccc(CNc2ccc(C)cc2)cc1`: the 50% growth inhibitory concentration (GI50) in assay [1] worked out at 19.1 µM; in assay [2], 29.5 µM.

On to `Cc1ccc(S(=O)(=O)Nc2ccccc2[N+](=O)[O-])cc1`, for which the GI50 in assay [1] was 0.083 µM; in assay [2] it was 50.1 µM. Also, in assay [3], the EC50 was > 150 µM.

Take `Cc1ccc(NCc2ccccc2)cc1` [N-BENZYL-4-METHYLANILINE]: the figures for the concentration for 50% growth inhibition (GI50) in assay [1] and in assay [2] were > 100 µM and 52.4 µM, respectively.

Consider `O=S(=O)(Nc1ccccc1)c1ccccc1` [PHENYL(PHENYLSULFONYL)AMINE], for which the GI50 in assay [2] is > 100 µM.

Take `O=[N+]([O-])c1ccccc1NS(=O)(=O)c1ccccc1`: the figures for the GI50 in assay [1] and in assay [2] were 0.0148 µM and 22.9 µM, respectively.

For the compound `Cc1ccc(-c2nnn[nH]2)c(NS(=O)(=O)c2ccc(F)cc2)c1`, the GI50 in assay [1] and in assay [2] was > 100 µM each time.

For `Cc1ccc(NC(=O)c2ccc(C)cc2)cc1`, the figures for the 50% growth inhibitory concentration (GI50) in assay [1] and in assay [2] were 55 µM and 26.9 µM, respectively.

For `Cc1ccc(NS(=O)(=O)c2ccc(F)cc2)c(C(=O)O)c1`, the values for the 50% growth inhibitory concentration (GI50) in assay [1] and in assay [2] were 10.7 µM and > 100 µM, respectively.

With `Cc1ccc(NS(=O)(=O)c2ccccc2)c([N+](=O)[O-])c1`, the results for the GI50 in assay [1] and in assay [2] were 0.00295 µM and 60.2 µM, respectively.

As for `Cc1ccc(NS(=O)(=O)c2ccccc2)cc1`, the GI50 in assay [1] worked out at 21.3 µM; in assay [2], 13.8 µM.

As for `Cc1ccc(S(=O)(=O)Nc2ccc(C)cc2[N+](=O)[O-])cc1`, the GI50 in assay [1] was determined as 39.8 µM; in assay [2] it was 43.7 µM.

With `Cc1ccc(NS(=O)(=O)c2ccc(F)cc2)c([N+](=O)[O-])c1`, the 50% growth inhibitory concentration (GI50) in assay [1] amounted to 0.00234 µM; in assay [2] it was 0.85 µM. Also, the Activity entry in assay [4] is “Dose-dependent effect”; in assay [5] it was “Dose-dependent effect”; in assay [8] it was 50%.
